Experimental data from different studies.
Protocols differ between the studies behind these lines.
Target: Insulin receptor (INSR, Homo sapiens, UniProt P06213)

Structure (SMILES)	observed	technique	concentration	remaining binding [%]
Cc1cc(NC(=O)c2cccc(S(F)(F)(F)(F)F)c2)cc(-n2ccn3nc(-c4cccnc4)cc23)c1	cell-free assay	competition with immobilised ligand	1 µM	100
CCN1CCN(Cc2ccc(C(=O)Nc3ccc(C)c(Oc4ccc5c(c4)CC(=O)N5)c3)cc2C(F)(F)F)CC1	binding	competition with immobilised ligand	1 µM	77
CC(=O)N1CCC(c2ccc(C(=O)NC3=NCCN3)cc2C(F)(F)F)CC1	cell-free assay	competition with immobilised ligand	1 µM	100
Cc1cnn2ncc(-c3ccnc(N(C)C)n3)c2c1	binding	–	1 µM	68
CC(C)(C)c1ccc(-c2nc(CBr)nn2-c2cccc(O)c2)cc1	cell-free assay	competition with immobilised ligand	10 µM	93
CN(C)c1nccc(-c2cnc3ncccn23)n1	binding	–	1 µM	70
O=C(NCCCN1CCOCC1)c1ccc(Nc2nccc(-c3cc4ccccc4s3)n2)cc1	binding	competition with immobilised ligand	1 µM	95
O=C(Nc1cccnn1)N1CCC(=Cc2cccc(Oc3ccc(C(F)(F)F)cn3)c2)CC1	cell-free assay	competition with immobilised ligand	1 µM	100
C[C@H]1CCN(c2nccc(-c3cnn4ncccc34)n2)C1	binding	–	1 µM	69
CN(C)c1ncnc(-c2ccc3nc(Nc4cc(CN5CCN(C(=O)CC(F)(F)F)CC5)ccn4)[nH]c3c2)c1Cl	cell-free assay	competition with immobilised ligand	1 µM	100
F[C@@H]1CCN(c2nccc(-c3cnn4ncccc34)n2)C1	binding	–	1 µM	91
O=C(c1ccc(Nc2nccc(-c3cc4ccccc4s3)n2)cc1)N1CCC(N2CCCC2)CC1	binding	competition with immobilised ligand	1 µM	66
COc1ccnn2ncc(-c3ccnc(N(C)C)n3)c12	binding	–	1 µM	96
Cn1nc(C(F)(F)F)cc1-c1cnc(N2CCc3cc(S(=O)(=O)Nc4c(F)cc(Cl)cc4F)cc(N4CCCC4=O)c32)nc1	cell-free assay	competition with immobilised ligand	1 µM	89
N[C@H]1CCN(c2nccc(-c3cnn4ncccc34)n2)C1	binding	–	1 µM	85
c1cncc(-c2cccc(Nc3nccc(NC4CCCCC4)n3)c2)c1	binding	competition with immobilised ligand	10 µM	27
O=C(c1ccc(Nc2ncc(Cl)c(-c3cc4ccccc4s3)n2)cc1)N1CCC(N2CCCC2)CC1	binding	competition with immobilised ligand	1 µM	6.1
C=CC(=O)N1CCC(C(=O)NCC(=O)N2CCN(c3nc(-c4cnc(N)nc4C(F)F)nc(N4CCOCC4)n3)CC2)CC1	binding	competition with immobilised ligand	1 µM	99
CS(=O)(=O)NCC[C@H](NC(=O)c1cncc2c1cnn2-c1ccc(F)cc1)c1ccnc(S(C)(=O)=O)c1	cell-free assay	competition with immobilised ligand	1 µM	92
CNC(=O)[C@@H]1CC[C@@H](n2c(-c3ccc4cnccc4c3)nc3ccc(C(=O)NCc4cccc(C(N)=O)c4)cc32)C1	binding	competition with immobilised ligand	1 µM	92
O=C(Nc1c[nH]nc1C(=O)NC1CCNCC1)c1cc(F)cc(F)c1	binding	competition with immobilised ligand	1 µM	100
CCC(=O)N[C@H]1CC[C@@H](C(=O)N(C)c2ccc(-c3nc4ccccc4o3)cc2)C1	cell-free assay	competition with immobilised ligand	1 µM	91
CN(CCCC(F)(F)F)c1nccc(-c2cnn3ncccc23)n1	binding	–	1 µM	78
CCS(=O)(=O)c1cc2cc(C[C@](O)(CC(C)(C)c3ccc(F)cc3C(N)=O)C(F)(F)F)[nH]c2cn1	cell-free assay	competition with immobilised ligand	1 µM	94
C[C@@H]1CN(c2ccc3ncc(-c4ccc5[nH]nc(C6CC6)c5c4)n3n2)C[C@H](C)O1	binding	competition with immobilised ligand	0.5 µM	81
